Results on 11 molecules are retold here after ChEMBL document CHEMBL2429730, “C23 steroids from the venom of Bufo bufo gargarizans” (J Nat Prod, 2013).

Molecules are shown by their SMILES. Calls of active or inactive are those of the source. The calls are words filed in the database; no cut-off is given here. Where only a bound is given, the exact number is not on record here.

The species named for one data set is Sus scrofa. Briefly: Inhibition of Na(+)/K(+) ATPase in pig cerebral cortex assessed as release of inorganic phosphate at 50 uM after 15 mins by colorimetric method. It is filed as tissue-based.
Conditions: not given
Regarding `C=CC1=CO[C@]23CC[C@H]1[C@@]2(C)CC[C@H]1[C@H]3CC[C@]2(O)C[C@@H](O)CC[C@]12C`, the inhibition entry was “inactive”.
`COC(=O)CCC(=O)C1=CC=C2[C@@H]3CC[C@@H]4C[C@@H](O)CC[C@]4(C)[C@H]3CC[C@]12C`: the inhibition result was “inactive”.

Tested on in the next data set: not listed separately
Briefly: Cytotoxicity against KM mouse splenic lymphocytes assessed as cell viability at 5 uM. Set-up: species or system Splenic lymphocyte. To be noted: read-out: Activity. The method in brief:
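Spleens from KM mice were homogenized in PBS and centrifuged. The pellet was red-cell-lysed for 5 min (Tris-base 2.6 g/L, NH4Cl 7.47 g/L, pH 7.2), then passed through a 300-mesh sieve. The resulting lymphocytes were tested by MTT assay, and survival rate was scored at 5 μM.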
On to `CC(=O)O[C@H]1[C@H]2O[C@]23[C@@H]2CC[C@@H]4C[C@@H](O)CC[C@]4(C)[C@H]2CC[C@]3(C)[C@H]1c1ccc(=O)oc1` [CINOBUFAGIN], for which the viability at 5 µM was found to be 100%.
Turning to `CC(=O)O[C@H]1C[C@]2(O)[C@@H]3CC[C@@H]4C[C@@H](O)CC[C@]4(C)[C@H]3CC[C@]2(C)[C@H]1c1ccc(=O)oc1` [BUFOTALIN], the viability at 5 µM is 100%.
Same read-out and setting: the result for `C[C@]12CC[C@H](O)C[C@H]1CC[C@@H]1[C@@H]2CC[C@]2(C)[C@@H](c3ccc(=O)oc3)CC[C@]12O` [BUFALIN] reads 100%; that for `C[C@]12CC[C@H](O)C[C@@]1(O)CC[C@@H]1[C@@H]2CC[C@]2(C)[C@@H](c3ccc(=O)oc3)CC[C@]12O` [TELOCINOBUFAGIN], 100%.

Tested on in a further data set: not listed separately
As to the kind of experiment: Cytotoxicity against KM mouse splenic lymphocytes. The conditions noted are these: Splenic lymphocyte.
In turn, `C[C@]12CC[C@H](O)C[C@H]1CC[C@@H]1[C@@H]2CC[C@]2(C)[C@@H](c3ccc(=O)oc3)C[C@H]3O[C@]132` [BUFOGENIN] displayed an IC50 of more than 100 µM.
Molecule `C[C@@H]1O[C@@]12[C@@H]1O[C@@H]3C[C@H]2[C@@]2(C)CC[C@H]4[C@@H](CC[C@@H]5C[C@@H](O)CC[C@@]54C)[C@@]32O1` yielded a half-maximal inhibitory concentration (IC50) of more than 100 µM.
`C=CC1=CO[C@]23C[C@H](OC(C)=O)[C@H]1[C@@]2(C)CC[C@H]1[C@H]3CC[C@@H]2C[C@@H](O)CC[C@@]21C` had a half-maximal inhibitory concentration (IC50) of more than 100 µM.
The same measure, in the same setting: the result for `C=CC1=CO[C@]23CC[C@H]1[C@@]2(C)CC[C@H]1[C@H]3CC[C@]2(O)C[C@@H](O)CC[C@]12C` reads 79.4 µM.
The same measure, in the same setting: with `COC(=O)CCC(=O)C1=CC=C2[C@@H]3CC[C@@H]4C[C@@H](O)CC[C@]4(C)[C@H]3CC[C@]12C` the figure was more than 100 µM; with `C/C=C(\C=O)[C@H]1[C@@H](OC(C)=O)[C@H]2O[C@]23[C@@H]2CC[C@@H]4C[C@@H](O)CC[C@]4(C)[C@H]2CC[C@]13C`, more than 100 µM.

The next data set deals with A549. Briefly: Cytotoxicity against human A549 cells after 24 hrs by MTT assay. It is filed as functional, cell-based. The conditions noted are these: A549, 24 h. In general terms: Formazan colour is commonly taken as a measure of viable cells.
On to `CC(=O)O[C@H]1[C@H]2O[C@]23[C@@H]2CC[C@@H]4C[C@@H](O)CC[C@]4(C)[C@H]2CC[C@]3(C)[C@H]1c1ccc(=O)oc1` [CINOBUFAGIN], for which half-maximal inhibition (IC50) required 6.5 µM.
Same read-out and setting: the result for `C[C@]12CC[C@H](O)C[C@H]1CC[C@@H]1[C@@H]2CC[C@]2(C)[C@@H](c3ccc(=O)oc3)C[C@H]3O[C@]132` [BUFOGENIN] reads more than 100 µM.
`C[C@@H]1O[C@@]12[C@@H]1O[C@@H]3C[C@H]2[C@@]2(C)CC[C@H]4[C@@H](CC[C@@H]5C[C@@H](O)CC[C@@]54C)[C@@]32O1` displayed an IC50 of more than 100 µM.
Regarding `C=CC1=CO[C@]23C[C@H](OC(C)=O)[C@H]1[C@@]2(C)CC[C@H]1[C@H]3CC[C@@H]2C[C@@H](O)CC[C@@]21C`, the IC50 was more than 100 µM.
`CC(=O)O[C@H]1C[C@]2(O)[C@@H]3CC[C@@H]4C[C@@H](O)CC[C@]4(C)[C@H]3CC[C@]2(C)[C@H]1c1ccc(=O)oc1` [BUFOTALIN] had an IC50 of 0.9 µM.
As for `C[C@]12CC[C@H](O)C[C@H]1CC[C@@H]1[C@@H]2CC[C@]2(C)[C@@H](c3ccc(=O)oc3)CC[C@]12O` [BUFALIN], 0.6 µM corresponded to half-maximal inhibition (IC50).
Molecule `C[C@]12CC[C@H](O)C[C@@]1(O)CC[C@@H]1[C@@H]2CC[C@]2(C)[C@@H](c3ccc(=O)oc3)CC[C@]12O` [TELOCINOBUFAGIN] had an IC50 of 3 µM.
The same measure, in the same setting: the result for `COc1cccc2c1C(=O)c1c(O)c3c(c(O)c1C2=O)C[C@@](O)(C(=O)CO)C[C@@H]3O[C@H]1C[C@H](N)[C@H](O)[C@H](C)O1` [DOXORUBICIN] reads 0.1 µM; that for `C=CC1=CO[C@]23CC[C@H]1[C@@]2(C)CC[C@H]1[C@H]3CC[C@]2(O)C[C@@H](O)CC[C@]12C`, more than 100 µM.
`COC(=O)CCC(=O)C1=CC=C2[C@@H]3CC[C@@H]4C[C@@H](O)CC[C@]4(C)[C@H]3CC[C@]12C` displayed an IC50 of more than 100 µM.
For the molecule `C/C=C(\C=O)[C@H]1[C@@H](OC(C)=O)[C@H]2O[C@]23[C@@H]2CC[C@@H]4C[C@@H](O)CC[C@]4(C)[C@H]2CC[C@]13C`, the IC50 was found to be 45.6 µM.

A further data set relates to HepG2. As to the kind of experiment: Cytotoxicity against human HepG2 cells after 24 hrs by MTT assay. It is filed as functional, cell-based. To be noted: HepG2, 24 h.
`CC(=O)O[C@H]1[C@H]2O[C@]23[C@@H]2CC[C@@H]4C[C@@H](O)CC[C@]4(C)[C@H]2CC[C@]3(C)[C@H]1c1ccc(=O)oc1` [CINOBUFAGIN] yielded an IC50 of 5.5 µM.
Same read-out and setting: the result for `C[C@]12CC[C@H](O)C[C@H]1CC[C@@H]1[C@@H]2CC[C@]2(C)[C@@H](c3ccc(=O)oc3)C[C@H]3O[C@]132` [BUFOGENIN] reads 43.3 µM; that for `C[C@@H]1O[C@@]12[C@@H]1O[C@@H]3C[C@H]2[C@@]2(C)CC[C@H]4[C@@H](CC[C@@H]5C[C@@H](O)CC[C@@]54C)[C@@]32O1`, more than 100 µM; that for `C=CC1=CO[C@]23C[C@H](OC(C)=O)[C@H]1[C@@]2(C)CC[C@H]1[C@H]3CC[C@@H]2C[C@@H](O)CC[C@@]21C`, 64.8 µM.
Still for that read-out and setting: with `CC(=O)O[C@H]1C[C@]2(O)[C@@H]3CC[C@@H]4C[C@@H](O)CC[C@]4(C)[C@H]3CC[C@]2(C)[C@H]1c1ccc(=O)oc1` [BUFOTALIN] the figure was 0.5 µM; with `C[C@]12CC[C@H](O)C[C@H]1CC[C@@H]1[C@@H]2CC[C@]2(C)[C@@H](c3ccc(=O)oc3)CC[C@]12O` [BUFALIN], 0.6 µM.
On the same count and under the same terms, with `C[C@]12CC[C@H](O)C[C@@]1(O)CC[C@@H]1[C@@H]2CC[C@]2(C)[C@@H](c3ccc(=O)oc3)CC[C@]12O` [TELOCINOBUFAGIN] the figure was 2.4 µM; with `C=CC1=CO[C@]23CC[C@H]1[C@@]2(C)CC[C@H]1[C@H]3CC[C@]2(O)C[C@@H](O)CC[C@]12C`, 68.7 µM; with `COC(=O)CCC(=O)C1=CC=C2[C@@H]3CC[C@@H]4C[C@@H](O)CC[C@]4(C)[C@H]3CC[C@]12C`, more than 100 µM.
With `C/C=C(\C=O)[C@H]1[C@@H](OC(C)=O)[C@H]2O[C@]23[C@@H]2CC[C@@H]4C[C@@H](O)CC[C@]4(C)[C@H]2CC[C@]13C`, the IC50 was more than 26.8 µM.

Tested on in another data set: not listed separately
As to the kind of experiment: Inhibition of Na(+)/K(+) ATPase in pig cerebral cortex assessed as release of inorganic phosphate after 15 mins by colorimetric method.
Conditions: not given
Regarding `C[C@]12CC[C@H](O)C[C@H]1CC[C@@H]1[C@@H]2CC[C@]2(C)[C@@H](c3ccc(=O)oc3)CC[C@]12O` [BUFALIN], the 50% inhibitory concentration (IC50) was 0.011 µM.

Broadly, the IC50 is the concentration that inhibits the measured activity by half.
